# KDM4C inh: inhibitors of human demethylase GASC-1 KDM4C; GST-KDM4C 2-372, H3K9me3 peptide, LANCE TR-FRET; 96,000 compounds, 0.15% hits; Q9H3R0; inhibition, % at 12.5 µM;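 active = mean replicate inhibition above about 25%, with at least 55% of replicates also reaching it, limit read from the data, passing the limit was not always enough; inconclusive = only one of those two conditions met; inactive = neither condition met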
# Target sequence (Q9H3R0 2-372 limits assumed): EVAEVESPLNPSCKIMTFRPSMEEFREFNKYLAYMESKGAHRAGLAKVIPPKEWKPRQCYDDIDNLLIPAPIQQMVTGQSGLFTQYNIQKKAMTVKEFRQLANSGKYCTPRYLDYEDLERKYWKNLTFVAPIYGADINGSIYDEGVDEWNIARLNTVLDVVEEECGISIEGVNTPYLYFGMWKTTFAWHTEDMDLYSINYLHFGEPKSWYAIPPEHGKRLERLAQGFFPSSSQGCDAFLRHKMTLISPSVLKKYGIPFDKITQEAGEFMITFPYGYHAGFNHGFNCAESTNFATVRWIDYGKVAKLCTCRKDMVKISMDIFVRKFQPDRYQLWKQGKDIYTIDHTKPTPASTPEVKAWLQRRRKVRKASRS
#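 Material: N-terminal GST-fused human GASC-1 (KDM4C) fragment, residues 2-372. Input: 10 nM enzyme. Incubation: enzyme reaction 30 min, then detection 60 min, both room temperature. Doses: one test concentration per compound. Read-out basis: inhibition from TR-FRET ratio decrease. Detection: LANCE TR-FRET, excitation 340 nm, emissions 618 and 671 nm.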
# Pf Dd2 growth: inhibitors of Plasmodium falciparum Dd2 growth | P. falciparum Dd2 growth, SYBR Green, 72 h; active compounds read low | activity change, % at 10 µM | 94,000 compounds, 2.3% hits; in the data active = activity change below about -80%; inconclusive = no clear call, values can overlap the other calls
# IDH1 R132H inh: IDH1 R132H (human) inhibition; IDH1 R132H reductase, diaphorase/resazurin fluorescence, 60 min; inhibition, % at 10 µM; 70,000 compounds, 0.18% hits; in the data active = inhibition above about 34%; inconclusive = no clear call, values can overlap the other calls; inactive = below about 11%;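 note: 0% = DMSO and 100% = no enzyme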
# T cruzi growth-1: blocks T. cruzi growth in NIH3T3 culture | T. cruzi beta-gal in NIH3T3, GalScreen luminescence, 90 h | inhibition, % at 8.34 µM | 77,000 compounds, 5.9% hits | AID 624255;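 active = mean inhibition above about 93%, with at least 55% of replicates each passing it, limit read from the data, passing the limit was not always enough; inconclusive = only one of those two conditions holds; inactive = neither condition holds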
# T cruzi growth-2: Trypanosoma cruzi proliferation inhibition. AID 651739. shares compounds with T cruzi growth-1. T. cruzi beta-gal in NIH3T3, GalScreen luminescence, 90 h. inhibition, % at 8.35 µM. 5,600 compounds, 72% hits;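 active = mean replicate inhibition above about 95% and at least 55% of replicates individually reaching it, limit read from the data; inconclusive = only one of the two criteria is met; inactive = neither criterion is met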
# T cruzi growth-3: Trypanosoma cruzi proliferation inhibition. inhibition, % at 2.09 µM. T. cruzi beta-gal in NIH3T3, GalScreen luminescence, 90 h. shares compounds with T cruzi growth-1. 5,600 compounds, 21% hits. AID 651740;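 active = mean inhibition above about 95%, with at least 55% of replicates also reaching it, limit read from the data; inconclusive = meets just one of the two conditions; inactive = meets neither condition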;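 note: plate controls were neutral control median for no effect and positive control median for full effect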
# NIH3T3 tox: cytotoxicity in mouse NIH/3T3 fibroblasts; NIH/3T3 viability, CellTiter-Glo ATP luminescence, 90 h; shares compounds with T cruzi growth-1; 5,600 compounds, 14% hits; AID 651742; cytotoxicity (signal decrease), % at 8.35 µM;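 active = mean signal decrease across replicates above about 35% based on untreated-well scatter, with enough replicates individually passing, limit read from the data; inconclusive = no rule stated though some were filed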;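 note: 0% = median of neutral control wells and 100% = median of positive control wells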
# NIH3T3 tox 2: kills mouse NIH/3T3 fibroblasts. shares compounds with T cruzi growth-1. NIH/3T3 viability, CellTiter-Glo ATP luminescence, 90 h. inhibition, % at 24.9 µM. 5,600 compounds, 56% hits;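 active = mean loss of cell viability signal at or above a set limit, and enough replicates individually reaching it; inconclusive = meets only the mean limit or only the replicate share; inactive = meets neither condition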;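 note: 0% = median of neutral control wells and 100% = median of positive control wells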
# * hit, by the source's call; ? = inconclusive; / = no result shown. Rows were chosen to be rich in hits. Some 5.9% of all compounds tested hit in one or more screens of this group.
SMILES,KDM4C inh,Pf Dd2 growth,IDH1 R132H inh,T cruzi growth-1,T cruzi growth-2,T cruzi growth-3,NIH3T3 tox,NIH3T3 tox 2
COc1cc(NC(=O)CSc2nc(C)cc(=O)[nH]2)c(OC)cc1Cl,/,/,0,/,/,/,/,/
CCS(=O)(=O)N1CC2(C1)CN(S(=O)(=O)c1ccccc1)[C@@H](CO)c1c2c2ccc(OC)cc2n1C,-1,-57,/,/,/,/,/,/
C[C@@H]1CN([C@H](C)CO)C(=O)CCCn2cc(nn2)CO[C@@H]1CN(C)C(=O)Nc1ccc(N2CCN(C)CC2)cc1,2,-5,1,24,/,/,/,/
COc1ccc(Br)cc1/C=N/NC(=O)CCCCCCC(=O)Nc1ccccc1O,/,/,0,/,/,/,/,/
c1ccc(CNc2ncnc3scc(C4COc5ccccc5O4)c23)cc1 (configuration not stated),/,/,-1,/,/,/,/,/
O=C(Nc1ccccc1Cl)N1C[C@H]2[C@@H](c3ccccc31)[C@H](CO)N2Cc1ccccc1,-2,-9,/,100*,82,8,-7,12
C[C@@H]1CCCCO[C@@H](CN(C)CC2CCCCC2)[C@@H](C)CN([C@@H](C)CO)C(=O)c2cc(NC(=O)Cc3ccccc3)ccc2O1,-1,-49,/,58,/,/,/,/
COc1ccc(NC(=O)Nc2cccc3c2O[C@H](CN(C)C(=O)Nc2ccccc2)[C@@H](C)CN([C@H](C)CO)C3=O)cc1,0,-4,0,-15,/,/,/,/
COc1ccccc1C#Cc1ccc2c(c1)O[C@@H](CN(C)Cc1ccccc1)[C@H](C)CN([C@@H](C)CO)S2(=O)=O,-4,-66,-3,119*,87,112*,45*,42*
COc1ccc(C(C)C)cc1S(=O)(=O)n1cnc2ccccc21,/,/,0,/,/,/,/,/
C[C@H](CO)N1C[C@H](C)[C@H](CN(C)S(=O)(=O)c2cccs2)OCCCC[C@H](C)Oc2ccc(NS(=O)(=O)c3ccc(Cl)cc3)cc2C1=O,-1,-51,0,104*,102*,84,-9,5
C[C@H](CO)N1C[C@H](C)[C@@H](CN(C)Cc2ccc(C(=O)Nc3ccccc3N)cc2)Oc2c(NS(=O)(=O)c3ccccc3)cccc2C1=O,0,-37,0,/,/,/,/,/
COc1ccc(CN(C)C[C@@H]2OCCCC[C@@H](C)Oc3ccc(NC(=O)Nc4ccc5c(c4)OCO5)cc3C(=O)N([C@@H](C)CO)C[C@@H]2C)cc1,0,-9,2,?,108*,98*,12,53*
COc1ccc(NC(=O)Nc2ccc3c(c2)C(=O)N([C@@H](C)CO)C[C@H](C)[C@@H](CN(C)C(=O)C2CCCCC2)OCCCC[C@@H](C)O3)cc1,0,?,0,95*,104*,5,0,-28
CC(C)NC(=O)N(C)C[C@H]1Oc2cc(-c3ccncc3)ccc2S(=O)(=O)N([C@@H](C)CO)C[C@@H]1C,1,-19,2,110*,85,38,-16,13
COC(=O)COc1ccc(NC(=O)c2ccc(OC)c([N+](=O)[O-])c2)cc1,/,/,8,/,/,/,/,/
COc1ccccc1C#Cc1cnc2c(c1)C(=O)N([C@@H](C)CO)C[C@@H](C)[C@H](CN(C)C(=O)CC1CC1)O2,-2,-60,-3,108*,112*,111*,13,45*
COc1ccc(S(=O)(=O)N2CCCCN3[C@H](CO)[C@@H](c4ccc(-c5cccnc5)cc4)[C@@H]3C2)cc1,-2,-16,/,109*,?,41,17,37*
COc1ccc(N(C(=O)C2CCCCC2)S(=O)(=O)c2cc(OC)ccc2OC)cc1,/,/,0,/,/,/,/,/
COc1ccc(S(=O)(=O)Nc2ccc3c(c2)CC(=O)N([C@@H](C)CO)C[C@@H](C)[C@@H](CN(C)Cc2ccc4c(c2)OCO4)O3)cc1,-1,-40,1,52,/,/,/,/
CCC(=O)O[C@@H]1CC(=O)O[C@H](C)C/C=C\C=C\[C@@H](O)[C@H](C)C[C@H](CC=O)[C@H](OC2O[C@H](C)[C@@H](O[C@H]3C[C@@](C)(O)[C@@H](OC(=O)CC)[C@H](C)O3)[C@H](N(C)C)[C@H]2O)[C@H]1OC (some centres not stated),/,/,0,/,/,/,/,/
Cc1cc(C)c(NC(=O)CSc2nc(-c3ccccc3)cc(=O)[nH]2)c([N+](=O)[O-])c1,/,/,1,/,/,/,/,/
N#C[C@H]1[C@H](c2ccc(C3=CCCCC3)cc2)[C@@H](CO)N1C(=O)NC1CCCCC1,2,-20,/,104*,104*,80,-2,77*
O=c1cc(-c2ccc(O)c(O)c2)c2c(O[C@@H]3O[C@H](CO)[C@@H](O)[C@H](O)[C@H]3O)cc(O)cc2o1,/,/,-1,/,/,/,/,/
C[C@@H]1CCCCO[C@H](CN(C)C(=O)Nc2ccc(C(F)(F)F)cc2)[C@H](C)CN([C@@H](C)CO)C(=O)c2cc(NC(=O)Nc3cccc4ccccc34)ccc2O1,-1,-73,/,86,/,/,/,/
SMILES,KDM4C inh,Pf Dd2 growth,IDH1 R132H inh,T cruzi growth-1,T cruzi growth-2,T cruzi growth-3,NIH3T3 tox,NIH3T3 tox 2
Cc1ccc(-c2nnc(SCC(=O)Nc3ccccc3F)n2C)cc1,/,/,0,/,/,/,/,/
Cc1sc(NC(=O)COc2ccc(Cl)cc2Cl)c(C(N)=O)c1C,/,/,1,/,/,/,/,/
C[C@@H]1CN([C@H](C)CO)C(=O)Cc2cc(NS(=O)(=O)c3ccc(F)cc3)ccc2O[C@H]1CN(C)Cc1ccccc1,1,7,0,97*,110*,14,0,23
C/C=C/c1ccc([C@@H]2[C@H]3CN(S(=O)(=O)c4ccc(OC)cc4)CCCCN3[C@H]2CO)cc1,-2,-11,/,?,103*,82,29,68*
Cc1ccc(S(=O)(=O)N(C)C[C@@H]2OCCCC[C@H](C)Oc3ccc(NC(=O)Nc4ccc5c(c4)OCO5)cc3C(=O)N([C@H](C)CO)C[C@H]2C)cc1,-1,-75,4,/,/,/,/,/
COCC(=O)N1[C@H](CO)[C@H](c2ccc(C#CCC3CCCC3)cc2)[C@@H]1C#N,-1,-28,0,89,/,/,/,/
COc1ccc(S(=O)(=O)N2CCCCN3[C@H](C2)[C@H](c2ccc(-c4cccnc4)cc2)[C@@H]3CO)cc1,-1,30,/,104*,87,16,13,22
Cc1ccc(OCC(=O)Nc2cc(-c3nc4ccc(C)cc4o3)ccc2Cl)c(C)c1,/,/,0,/,/,/,/,/
O=C(CN1CCOCC1)Nc1sc2c(c1C(=O)Nc1ccc(Br)cc1)CCCC2,/,/,0,/,/,/,/,/
COc1ccc(NC(=O)Nc2ccc3c(c2)C(=O)N([C@H](C)CO)C[C@H](C)[C@H](CN(C)S(=O)(=O)c2ccc(F)cc2)OCCCC[C@H](C)O3)cc1,-1,-51,/,?,103*,58,2,7
COc1ccccc1NC(=O)C1=C(C)Nc2ncnn2C1c1ccc(C(=O)O)cc1 (configuration not stated),/,/,0,/,/,/,/,/
